According to ChEMBL document CHEMBL3585272, “Syntheses and Antibacterial Activity of N-Acylated Ciprofloxacin Derivatives Based on the Trimethyl Lock” (ACS Med Chem Lett, 2015):
≈ marks a conversion by molar mass, not a printed value.

Assays:
[1] = test system: Staphylococcus aureus; assay: Antibacterial activity against Staphylococcus aureus SG511 at 0.1 mM incubated for 24 hrs at 37 degC by agar diffusion assay; format: functional; details: SG511, 24 h, read-out: DIZ
Summary of the method: (§1)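 Agar well diffusion. 50 μL of a 0.1 mM solution in 1:9 DMSO/MeOH was added to 9 mm wells in Standard I nutrient agar or Mueller Hinton II agar. Plates were incubated at 37 °C for 24 h, or 44 h for M. vaccae, then inhibition zones were read. Unclear zones were scored separately.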

[2] = test system: Escherichia coli; assay: Antibacterial activity against Escherichia coli X580 at 0.1 mM incubated for 24 hrs at 37 degC by agar diffusion assay; format: functional; details: X580, 24 h, read-out: DIZ; summary of the method: as §1
[3] = test system: Escherichia coli; assay: Antibacterial activity against Escherichia coli DC0 at 0.1 mM incubated for 24 hrs at 37 degC by agar diffusion assay; format: functional; details: DC0, 24 h, read-out: DIZ; summary of the method: as §1
[4] = test system: Mycolicibacterium vaccae; assay: Antibacterial activity against Mycobacterium vaccae IMET10670 at 0.1 mM incubated for 44 hrs at 37 degC by agar diffusion assay; format: functional; details: IMET10670, 44 h, read-out: DIZ; summary of the method: as §1
[5] = test system: Pseudomonas aeruginosa; assay: Antibacterial activity against Pseudomonas aeruginosa K799/61 at 0.1 mM incubated for 24 hrs at 37 degC by agar diffusion assay; format: functional; details: K799/61, 24 h, read-out: DIZ; summary of the method: as §1
[6] = test system: Pseudomonas aeruginosa; assay: Antibacterial activity against wild type Pseudomonas aeruginosa K799 at 0.1 mM incubated for 24 hrs at 37 degC by agar diffusion assay; format: functional; details: K799, 24 h, read-out: DIZ; summary of the method: as §1
[7] = test system: Acinetobacter baumannii; assay: Antibacterial activity against Acinetobacter baumannii ATCC 17961 at 0.1 mM incubated for 24 hrs at 37 degC by agar diffusion assay; format: functional; details: ATCC 17961, 24 h, read-out: DIZ; summary of the method: as §1
[8] = test system: Bacillus subtilis; assay: Antibacterial activity against Bacillus subtilis ATCC 6633 at 0.1 mM incubated for 24 hrs at 37 degC by agar diffusion assay; format: functional; details: ATCC 6633, 24 h, read-out: DIZ; summary of the method: as §1
[9] = test system: Escherichia coli; assay: Antibacterial activity against Escherichia coli DC2 at 0.1 mM incubated for 24 hrs at 37 degC by agar diffusion assay; format: functional; details: DC2, 24 h, read-out: DIZ; summary of the method: as §1
[10] = test system: Micrococcus luteus; assay: Antibacterial activity against Micrococcus luteus ATCC 10240 at 0.1 mM incubated for 24 hrs at 37 degC by agar diffusion assay; format: functional; details: ATCC 10240, 24 h, read-out: DIZ; summary of the method: as §1
[11] = Retention time of the compound in presence of methyl mercaptoacetate in CH3CN/PBS solution at 37 degC incubated for 3 hrs by HPLC method; format: physicochemical; details: buffer
[12] = test system: Escherichia coli; assay: Antibacterial activity against Escherichia coli DC0 by broth microdilution method; format: functional
Summary of the method: (§2)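 Broth microdilution in Mueller-Hinton broth No.2 (MHII) following CLSI guidelines. The MIC (μM) was read by visual end point. Each compound was tested in triplicate.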

[13] = test system: Micrococcus luteus; assay: Antibacterial activity against Micrococcus luteus ATCC 10240 by broth microdilution method; format: functional; summary of the method: as §2
[14] = test system: Staphylococcus aureus; assay: Antibacterial activity against Staphylococcus aureus SG511 by broth microdilution method; format: functional; summary of the method: as §2
[15] = test system: Escherichia coli; assay: Antibacterial activity against Escherichia coli DC2 by broth microdilution method; format: functional; summary of the method: as §2
[16] = test system: Pseudomonas aeruginosa; assay: Antibacterial activity against wild type Pseudomonas aeruginosa K799 by broth microdilution method; format: functional; summary of the method: as §2
[17] = test system: Pseudomonas aeruginosa; assay: Antibacterial activity against Pseudomonas aeruginosa K799/61 by broth microdilution method; format: functional; summary of the method: as §2
[18] = test system: Mycolicibacterium vaccae; assay: Antibacterial activity against Mycobacterium vaccae IMET10670 by broth microdilution method; format: functional; summary of the method: as §2
[19] = test system: Acinetobacter baumannii; assay: Antibacterial activity against Acinetobacter baumannii ATCC 17961 by broth microdilution method; format: functional; summary of the method: as §2
[20] = test system: Bacillus subtilis; assay: Antibacterial activity against Bacillus subtilis ATCC 6633 by broth microdilution method; format: functional; summary of the method: as §2
[21] = test system: Mycolicibacterium vaccae; assay: Antibacterial activity against Mycobacterium vaccae IMET10670 assessed as unclear inhibition zone or inhibition zone with many colonies at 0.1 mM incubated for 44 hrs at 37 degC by agar diffusion assay; format: functional; details: IMET10670, 44 h, read-out: DIZ; summary of the method: as §1
[22] = test system: Escherichia coli; assay: Antibacterial activity against Escherichia coli DC0 assessed as unclear inhibition zone or inhibition zone with many colonies at 0.1 mM incubated for 24 hrs at 37 degC by agar diffusion assay; format: functional; details: DC0, 24 h, read-out: DIZ; summary of the method: as §1
[23] = test system: Acinetobacter baumannii; assay: Antibacterial activity against Acinetobacter baumannii ATCC 17961 assessed as unclear inhibition zone or inhibition zone with many colonies at 0.1 mM incubated for 24 hrs at 37 degC by agar diffusion assay; format: functional; details: ATCC 17961, 24 h, read-out: DIZ; summary of the method: as §1
[24] = test system: Escherichia coli; assay: Antibacterial activity against Escherichia coli X580 assessed as unclear inhibition zone or inhibition zone with many colonies at 0.1 mM incubated for 24 hrs at 37 degC by agar diffusion assay; format: functional; details: X580, 24 h, read-out: DIZ; summary of the method: as §1
[25] = test system: Pseudomonas aeruginosa; assay: Antibacterial activity against Pseudomonas aeruginosa K799/61 assessed as unclear inhibition zone or inhibition zone with many colonies at 0.1 mM incubated for 24 hrs at 37 degC by agar diffusion assay; format: functional; details: K799/61, 24 h, read-out: DIZ; summary of the method: as §1

SMILES | zone of inhibition at 100 µM [1] [mm] | zone of inhibition at 100 µM [2] [mm] | zone of inhibition at 100 µM [3] [mm] | zone of inhibition at 100 µM [4] [mm] | zone of inhibition at 100 µM [5] [mm] | zone of inhibition at 100 µM [6] [mm] | zone of inhibition at 100 µM [7] [mm] | zone of inhibition at 100 µM [8] [mm] | zone of inhibition at 100 µM [9] [mm] | zone of inhibition at 100 µM [10] [mm] | MIC [12] [µM] | MIC [13] [µM] | MIC [14] [µM] | MIC [15] [µM] | MIC [16] [µM] | MIC [17] [µM] | MIC [18] [µM] | MIC [19] [µM] | MIC [20] [µM] | also measured
CC1=C(N)C(=O)C(C(C)(C)CC(=O)O)=C(C)C1=O | 0 | 0 | 0 | 0 | 0 | 0 | 0 | 0 | 0 | 0 | – | – | – | – | – | – | – | – | – | –
CC1=CC(=O)C(C(C)(C)CC(=O)N2CCN(c3ccccc3)CC2)=C(C)C1=O | – | – | – | – | – | – | – | – | – | – | – | – | – | – | – | – | – | – | – | Retention_time [11]: 11.1 min
CC(C)(C)CC(=O)N1CCN(c2cc3c(cc2F)c(=O)c(C(=O)O)cn3C2CC2)CC1 | – | – | – | – | – | – | – | – | – | – | > 100 | 12.5 (≈ 5.37 µg/mL) | 0.4 (≈ 0.172 µg/mL) | 100 (≈ 42.9 µg/mL) | > 100 | > 100 | 2 (≈ 0.859 µg/mL) | 25 (≈ 10.7 µg/mL) | < 0.05 | –
CC1=CC(=O)C(C(C)(C)CC(=O)O)=C(C)C1=O | 0 | 0 | 0 | 0 | 0 | 0 | 0 | 0 | 0 | 0 | > 100 | 50 (≈ 11.8 µg/mL) | > 100 | > 100 | > 100 | > 100 | 80 (≈ 18.9 µg/mL) | > 100 | 50 (≈ 11.8 µg/mL) | –
CC1=CC(=O)C(C(C)(C)CC(=O)N2CCN(c3cc4c(cc3F)c(=O)c(C(=O)O)cn4C3CC3)CC2)=C(C)C1=O | 33 | 32 | 21 | 32 | 35 | 41 | 26 | 39 | 27 | 28 | 12.5 (≈ 6.87 µg/mL) | 0.2 (≈ 0.11 µg/mL) | < 0.05 | 6.25 (≈ 3.43 µg/mL) | 1.25 (≈ 0.687 µg/mL) | 2.5 (≈ 1.37 µg/mL) | 0.5 (≈ 0.275 µg/mL) | 0.39 (≈ 0.214 µg/mL) | < 0.05 | zone of inhibition at 100 µM [21]: 42 mm; zone of inhibition at 100 µM [22]: 29 mm; zone of inhibition at 100 µM [23]: 32 mm; zone of inhibition at 100 µM [24]: 40 mm; zone of inhibition at 100 µM [25]: 42 mm
CC(C)(C)OC(=O)N1CCN(c2cc3c(cc2F)c(=O)c(C(=O)O)cn3C2CC2)CC1 | – | – | – | – | – | – | – | – | – | – | > 100 | > 100 | 0.4 (≈ 0.173 µg/mL) | > 100 | > 100 | > 100 | 2 (≈ 0.863 µg/mL) | > 100 | < 0.05 | –
